ChEMBL document CHEMBL1828517, “Synthesis, evaluation and application of polycyclic fluorescent analogues as N-methyl-D-aspartate receptor and voltage gated calcium channel ligands” (Eur J Med Chem, 2011)
Calls of active or inactive are those of the source. No cut-off for these calls is given here.

Key:
[1] = target: T1, Glutamate NMDA receptor (Rattus norvegicus) (UniProt P35439+Q00959+Q00960+Q00961+Q62645+Q8VHN2+Q9R1M7); test: Antagonist activity at NMDA receptor in Sprague-Dawley rat striatal synaptoneurosomes assessed as inhibition of NMDA/glycine-induced calcium flux at 100 uM by spectrofluorimetric analysis relative to control; assay type: functional
Procedure, shortened: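 Male Sprague-Dawley rat brain synaptoneurosomes are loaded with Mag-Fura-2/Fura-2 AM (5 μM final) for 10 min at 37 °C and resuspended in Krebs-HEPES pH 7.4. Compounds at 100 μM (0.1% DMSO final) are preincubated 5 min at 37 °C. NMDA (100 μM) plus glycine (100 μM) is added at 10 s and ratiometric fluorescence is read. Results are % of the DMSO control, 3 preparations × 3 determinations.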

[2] = test system: Glutamate NMDA receptor (Rattus norvegicus); test: Antagonist activity at NMDA receptor in Sprague-Dawley rat striatal synaptoneurosomes assessed as inhibition of NMDA/glycine-induced calcium flux at 100 uM by spectrofluorimetric analysis relative to control
[3] = Antagonist activity at voltage gated calcium channel in Sprague-Dawley rat striatal synaptoneurosomes assessed as inhibition of KCl-induced calcium flux at 100 uM by spectrofluorimetric analysis relative to control; assay type: functional
Procedure, shortened: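 Rat synaptoneurosomes loaded with Fura-2 AM (5 μM final, 10 min, 37 °C) in Krebs-HEPES pH 7.4. Compounds at 100 μM (0.1% DMSO) are preincubated 5 min at 37 °C. Depolarization is done at 10 s with KCl (140 mM) solution. Baseline is subtracted from peak fluorescence, the KCl-induced rise is taken as 100%, and inhibition is expressed relative to it.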

Glutamate NMDA receptor = test: Antagonist activity at NMDA receptor in Sprague-Dawley rat striatal synaptoneurosomes assessed as inhibition of NMDA/glycine-induced calcium flux by spectrofluorimetric analysis; assay type: functional
Procedure, shortened: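 Fura-2 AM-loaded rat synaptoneurosomes in Krebs-HEPES pH 7.4 at 37 °C. Compound is preincubated 5 min at log-spaced concentrations. Calcium influx is triggered with NMDA (100 μM) plus glycine (100 μM) and measured by ratiometric spectrofluorimetry. The concentration-response is fitted to a four-parameter logistic equation; 3 preparations × 3 determinations.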

[4] = target: T1, Glutamate NMDA receptor (Rattus norvegicus); test: Binding affinity to NMDA receptor in Sprague-Dawley rat striatal synaptoneurosomes at 100 uM after 30 mins by competition binding assay in presence of amantadine; assay type: protein-complex assay
Procedure, shortened: (§1)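 Unloaded rat synaptoneurosomes (0.6 mg/ml) are resuspended in Krebs-HEPES at 37 °C and given the fluorescent ligand (100 μM) alone or with a competitor at 100 μM (DMSO <0.1%). NMDA (100 μM) plus glycine (100 μM) is added, followed by 30 min at 37 °C. The pellet is washed and resuspended, and fluorescence is read at 324/455 nm. Results are % of ligand-alone intensity; n = 9.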

[5] = target: T1, Glutamate NMDA receptor (Rattus norvegicus); test: Binding affinity to NMDA receptor in Sprague-Dawley rat striatal synaptoneurosomes at 100 uM after 30 mins by competition binding assay in presence of NGP1-01; assay type: protein-complex assay; procedure, shortened: as §1
[6] = target: T1, Glutamate NMDA receptor (Rattus norvegicus); test: Binding affinity to NMDA receptor in Sprague-Dawley rat striatal synaptoneurosomes at 100 uM after 30 mins by competition binding assay in presence of MK-801; assay type: protein-complex assay; procedure, shortened: as §1

Row | Structure (SMILES) | inhibition [1] | inhibition (INH) [2] [%] | inhibition (INH) [3] [%] | IC50 (Glutamate NMDA receptor) [nM] | inhibition [4] | inhibition [5] | inhibition [6]
1 | N#Cc1c2ccccc2cn1C12CC3CC(CC(C3)C1)C2 | 16% |  |  |  |  |  | 
2 | O=C(NCCCNC12CC3CC(CC(C3)C1)C2)c1cc2ccccc2oc1=O | 13.2% | 86.77 | 67.99 |  |  |  | 
3 | CNc1ccccc1C(=O)NCCCNC12CC3CC(CC(C3)C1)C2 | 12% | 88.02 | 87.91 |  |  |  | 
4 | NCCCNC12CC3CC(CC(C3)C1)C2 | 9.01% | 91 | 89.3 |  |  |  | 
5 | N#Cc1c2ccccc2cn1CCCNC12CC3CC(CC(C3)C1)C2 | 13.6% | 86.41 | 45.92 |  |  |  | 
6 | CN(C)c1cccc2c(S(=O)(=O)NCCCNC34CC5CC(CC(C5)C3)C4)cccc12 | 37% | 62.97 | 36.74 | 270 | inactive | inactive | inactive
7 | CN(C)c1cccc2c(S(=O)(=O)NC34CC5CC(CC(C5)C3)C4)cccc12 | 21.9% |  |  |  |  |  | 
8 | O=[N+]([O-])c1ccc(NC23CC4CC(CC(C4)C2)C3)c([N+](=O)[O-])c1 | 19.2% |  |  |  |  |  | 
9 | N#CCCNC12CC3CC(CC(C3)C1)C2 | 19.3% |  |  |  |  |  | 
10 | CNc1ccccc1C(=O)NC12CC3CC(CC(C3)C1)C2 | inactive |  |  |  |  |  | 
11 | O=[N+]([O-])c1ccc(NCCCNC23CC4CC(CC(C4)C2)C3)c([N+](=O)[O-])c1 | 23.4% | 76.59 | 88.5 |  |  |  | 
12 | O=C(NC12CC3CC(CC(C3)C1)C2)c1cc2ccccc2oc1=O | 20.3% |  |  |  |  |  | 
13 | O=C(NC12CC3CC(CC(C3)C1)C2)c1n[nH]c2ccccc12 | 16% | 83.7 |  |  |  |  | 
14 | O=C(OC12C3C4CC5C6C4C1C6C1(OCCCN12)C53)c1n[nH]c2ccccc12 (configuration not stated) | 13.6% | 77.89 | 83.62 |  |  |  | 
15 | OC12C3C4CC5C6C4C1C6C1(OCCCN21)C53 (configuration not stated) | 22.7% | 77.29 | 87.24 |  |  |  | 
16 | CNc1ccccc1C(=O)OC12C3C4CC5C6C4C1C6C1(OCCCN12)C53 (configuration not stated) | 12% | 86.41 | 84.79 |  |  |  | 
17 | O=C(NCCCNC12CC3CC(CC(C3)C1)C2)c1n[nH]c2ccccc12 | inactive | 95.19 | 86.91 |  |  |  | 
